Assay results published in the M2OR odorant receptor database.

Legend:
Details in all cases: stereoisomer not certain
[1] = target: T1, UniProt Q8VGX8
T1 sequence (whole entry): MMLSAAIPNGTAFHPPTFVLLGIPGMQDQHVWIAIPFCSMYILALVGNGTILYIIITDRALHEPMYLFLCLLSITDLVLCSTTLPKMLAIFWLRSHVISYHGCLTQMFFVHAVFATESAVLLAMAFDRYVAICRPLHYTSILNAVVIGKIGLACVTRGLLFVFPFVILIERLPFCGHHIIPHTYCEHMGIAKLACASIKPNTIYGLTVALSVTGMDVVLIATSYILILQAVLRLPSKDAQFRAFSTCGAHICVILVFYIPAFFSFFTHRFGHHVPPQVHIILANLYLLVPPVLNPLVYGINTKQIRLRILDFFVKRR
How it was run: (§1)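 Transient luciferase assays in mammalian cell lines were common, though methods varied by source. The values come from published papers and their supplementary material, with extra details from the original authors when needed. Responsive refers to a measured signal the original authors judged statistically different from baseline, and non-responsive (inactive) to the remainder.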

[2] = target: T2, UniProt Q8VGY6
T2 sequence (whole entry): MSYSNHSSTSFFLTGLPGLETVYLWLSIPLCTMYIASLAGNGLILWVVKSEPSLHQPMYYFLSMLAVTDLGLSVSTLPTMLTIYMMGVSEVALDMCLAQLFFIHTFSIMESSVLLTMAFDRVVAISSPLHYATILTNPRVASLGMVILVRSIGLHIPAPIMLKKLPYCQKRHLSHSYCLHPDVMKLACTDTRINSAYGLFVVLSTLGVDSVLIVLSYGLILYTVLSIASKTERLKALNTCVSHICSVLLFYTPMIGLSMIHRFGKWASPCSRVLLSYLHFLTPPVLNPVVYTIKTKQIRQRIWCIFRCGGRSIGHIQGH
How it was run: as §1

[3] = target: T3, UniProt Q8VGZ2
T3 sequence (whole entry): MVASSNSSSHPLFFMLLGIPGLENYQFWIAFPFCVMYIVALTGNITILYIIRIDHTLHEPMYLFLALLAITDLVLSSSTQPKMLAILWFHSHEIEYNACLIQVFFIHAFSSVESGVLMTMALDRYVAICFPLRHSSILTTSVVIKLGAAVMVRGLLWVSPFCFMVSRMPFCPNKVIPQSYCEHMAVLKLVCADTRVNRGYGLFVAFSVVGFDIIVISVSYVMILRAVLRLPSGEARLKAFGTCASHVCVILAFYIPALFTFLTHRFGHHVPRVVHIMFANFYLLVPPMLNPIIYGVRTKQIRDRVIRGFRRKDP
How it was run: as §1

[4] = target: T4, UniProt Q8VGZ7
T4 sequence (whole entry): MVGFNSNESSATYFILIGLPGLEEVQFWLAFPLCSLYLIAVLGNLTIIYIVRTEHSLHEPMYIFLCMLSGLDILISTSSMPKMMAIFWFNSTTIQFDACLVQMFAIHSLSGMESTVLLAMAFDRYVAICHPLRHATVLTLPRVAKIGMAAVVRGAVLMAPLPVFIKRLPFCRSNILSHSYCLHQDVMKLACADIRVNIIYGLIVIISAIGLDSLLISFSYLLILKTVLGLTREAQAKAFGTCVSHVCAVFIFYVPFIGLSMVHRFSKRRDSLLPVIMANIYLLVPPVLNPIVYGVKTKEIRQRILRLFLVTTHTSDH
How it was run: as §1

[5] = target: T5, UniProt Q8VH10
T5 sequence (whole entry): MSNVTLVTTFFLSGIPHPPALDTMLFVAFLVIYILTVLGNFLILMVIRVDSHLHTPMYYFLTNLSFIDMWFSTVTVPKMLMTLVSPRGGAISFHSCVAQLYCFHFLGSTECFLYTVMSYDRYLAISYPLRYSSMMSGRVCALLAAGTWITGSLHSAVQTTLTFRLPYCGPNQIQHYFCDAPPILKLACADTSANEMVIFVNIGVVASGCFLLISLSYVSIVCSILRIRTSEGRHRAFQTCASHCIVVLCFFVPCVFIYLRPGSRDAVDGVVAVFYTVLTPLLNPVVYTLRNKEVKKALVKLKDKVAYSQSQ
How it was run: as §1

[6] = target: T6, UniProt Q8VH16
T6 sequence (whole entry): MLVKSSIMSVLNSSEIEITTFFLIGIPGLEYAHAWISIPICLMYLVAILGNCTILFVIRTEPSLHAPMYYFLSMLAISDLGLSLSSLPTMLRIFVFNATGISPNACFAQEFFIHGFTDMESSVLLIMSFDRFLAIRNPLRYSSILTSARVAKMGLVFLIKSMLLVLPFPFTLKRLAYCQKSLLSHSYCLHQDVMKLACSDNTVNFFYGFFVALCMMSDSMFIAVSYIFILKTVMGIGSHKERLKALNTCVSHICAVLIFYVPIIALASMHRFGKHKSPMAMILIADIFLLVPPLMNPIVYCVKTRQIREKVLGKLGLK
How it was run: as §1

[7] = target: T7, UniProt Q8VH18
T7 sequence (whole entry): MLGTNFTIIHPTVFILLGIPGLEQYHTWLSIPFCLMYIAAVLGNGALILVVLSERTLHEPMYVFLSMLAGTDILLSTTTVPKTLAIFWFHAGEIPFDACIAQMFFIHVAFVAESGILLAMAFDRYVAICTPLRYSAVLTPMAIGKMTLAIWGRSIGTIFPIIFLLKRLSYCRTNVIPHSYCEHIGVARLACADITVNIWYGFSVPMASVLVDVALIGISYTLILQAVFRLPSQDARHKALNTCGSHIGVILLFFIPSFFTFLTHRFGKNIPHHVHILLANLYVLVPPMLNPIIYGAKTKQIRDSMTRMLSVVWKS
How it was run: as §1

[8] = target: T8, UniProt Q8VH20
T8 sequence (whole entry): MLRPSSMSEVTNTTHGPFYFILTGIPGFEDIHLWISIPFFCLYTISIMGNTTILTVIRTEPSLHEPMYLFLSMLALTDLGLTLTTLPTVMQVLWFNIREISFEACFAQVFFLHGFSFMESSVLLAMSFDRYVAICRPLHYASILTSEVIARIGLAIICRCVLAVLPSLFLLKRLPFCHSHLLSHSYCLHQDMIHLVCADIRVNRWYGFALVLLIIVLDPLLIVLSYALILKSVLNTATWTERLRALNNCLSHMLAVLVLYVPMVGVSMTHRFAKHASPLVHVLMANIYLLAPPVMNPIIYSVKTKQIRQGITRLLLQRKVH
How it was run: as §1

[9] = target: T9, UniProt Q8VH21
T9 sequence (whole entry): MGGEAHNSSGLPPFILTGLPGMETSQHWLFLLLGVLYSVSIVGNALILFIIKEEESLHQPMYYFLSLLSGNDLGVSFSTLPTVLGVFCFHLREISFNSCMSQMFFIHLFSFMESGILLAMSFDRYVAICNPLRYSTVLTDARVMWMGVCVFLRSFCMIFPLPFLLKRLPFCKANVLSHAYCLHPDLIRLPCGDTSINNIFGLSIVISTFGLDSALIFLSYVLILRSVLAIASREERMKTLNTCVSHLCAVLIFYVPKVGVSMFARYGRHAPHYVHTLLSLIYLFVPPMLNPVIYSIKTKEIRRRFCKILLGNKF
How it was run: as §1

[10] = target: T10, UniProt Q924H8
T10 sequence (whole entry): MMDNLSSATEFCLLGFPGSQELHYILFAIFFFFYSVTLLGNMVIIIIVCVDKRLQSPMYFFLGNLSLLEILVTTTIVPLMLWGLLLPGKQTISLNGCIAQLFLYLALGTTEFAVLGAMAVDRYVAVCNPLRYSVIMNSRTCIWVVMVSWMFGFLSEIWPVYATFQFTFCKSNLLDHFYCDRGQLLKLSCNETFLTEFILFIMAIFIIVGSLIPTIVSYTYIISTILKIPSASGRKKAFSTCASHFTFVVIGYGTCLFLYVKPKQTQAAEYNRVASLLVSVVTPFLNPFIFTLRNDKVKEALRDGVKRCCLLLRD
How it was run: as §1

[11] = target: T11, UniProt Q924X8
T11 sequence (whole entry): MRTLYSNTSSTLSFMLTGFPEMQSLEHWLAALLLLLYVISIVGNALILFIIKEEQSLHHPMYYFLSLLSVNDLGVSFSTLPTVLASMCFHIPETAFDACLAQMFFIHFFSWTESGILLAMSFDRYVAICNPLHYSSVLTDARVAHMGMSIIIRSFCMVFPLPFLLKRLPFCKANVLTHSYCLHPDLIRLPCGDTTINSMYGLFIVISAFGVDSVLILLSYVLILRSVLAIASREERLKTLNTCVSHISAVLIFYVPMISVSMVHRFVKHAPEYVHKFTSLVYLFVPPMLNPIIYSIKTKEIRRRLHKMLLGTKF
How it was run: as §1

[12] = target: T12, UniProt Q99NH4
T12 sequence (whole entry): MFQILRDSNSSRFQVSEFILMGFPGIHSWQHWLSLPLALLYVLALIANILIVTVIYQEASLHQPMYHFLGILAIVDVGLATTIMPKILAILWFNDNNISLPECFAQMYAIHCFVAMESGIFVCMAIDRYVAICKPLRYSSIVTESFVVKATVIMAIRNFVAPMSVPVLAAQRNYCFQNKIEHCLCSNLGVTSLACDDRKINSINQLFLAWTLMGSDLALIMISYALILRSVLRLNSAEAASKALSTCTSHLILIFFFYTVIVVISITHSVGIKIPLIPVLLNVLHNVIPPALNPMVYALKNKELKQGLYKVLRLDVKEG
How it was run: as §1

[13] = target: T13, UniProt Q9EPN9
T13 sequence (whole entry): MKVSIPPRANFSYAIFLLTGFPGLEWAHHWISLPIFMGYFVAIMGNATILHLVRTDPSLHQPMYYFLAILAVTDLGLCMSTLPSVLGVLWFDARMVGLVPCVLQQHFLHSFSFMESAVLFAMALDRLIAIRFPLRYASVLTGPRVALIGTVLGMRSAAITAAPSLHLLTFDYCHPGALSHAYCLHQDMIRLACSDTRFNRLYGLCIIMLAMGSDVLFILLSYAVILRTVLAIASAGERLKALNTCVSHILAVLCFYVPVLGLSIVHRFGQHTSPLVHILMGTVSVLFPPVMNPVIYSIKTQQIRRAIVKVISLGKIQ
How it was run: as §1

[14] = target: UniProt Q9R0K2
UniProt Q9R0K2, sequence (Q9R0K2 as listed by the source): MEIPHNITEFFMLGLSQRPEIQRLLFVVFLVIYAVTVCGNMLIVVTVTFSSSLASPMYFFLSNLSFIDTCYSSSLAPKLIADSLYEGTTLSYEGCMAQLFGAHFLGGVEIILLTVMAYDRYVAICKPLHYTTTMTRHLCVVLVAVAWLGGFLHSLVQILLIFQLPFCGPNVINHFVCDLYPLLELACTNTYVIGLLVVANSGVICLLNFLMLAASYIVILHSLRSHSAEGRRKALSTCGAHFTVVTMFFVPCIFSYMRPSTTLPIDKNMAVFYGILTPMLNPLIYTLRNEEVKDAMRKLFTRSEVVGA
How it was run: as §1

[15] = target: T14, UniProt Q9WU86
T14 sequence (whole entry): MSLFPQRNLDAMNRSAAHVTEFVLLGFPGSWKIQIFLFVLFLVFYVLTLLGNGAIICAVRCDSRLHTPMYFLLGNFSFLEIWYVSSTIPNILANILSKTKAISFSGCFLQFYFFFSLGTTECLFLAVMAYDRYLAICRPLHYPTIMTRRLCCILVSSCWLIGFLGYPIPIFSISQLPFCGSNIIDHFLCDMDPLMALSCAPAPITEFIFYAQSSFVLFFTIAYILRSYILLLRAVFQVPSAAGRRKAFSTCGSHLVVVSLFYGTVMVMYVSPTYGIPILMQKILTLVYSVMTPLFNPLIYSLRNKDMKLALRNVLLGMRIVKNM
How it was run: as §1

[16] = target: T15, UniProt Q9WU94
T15 sequence (whole entry): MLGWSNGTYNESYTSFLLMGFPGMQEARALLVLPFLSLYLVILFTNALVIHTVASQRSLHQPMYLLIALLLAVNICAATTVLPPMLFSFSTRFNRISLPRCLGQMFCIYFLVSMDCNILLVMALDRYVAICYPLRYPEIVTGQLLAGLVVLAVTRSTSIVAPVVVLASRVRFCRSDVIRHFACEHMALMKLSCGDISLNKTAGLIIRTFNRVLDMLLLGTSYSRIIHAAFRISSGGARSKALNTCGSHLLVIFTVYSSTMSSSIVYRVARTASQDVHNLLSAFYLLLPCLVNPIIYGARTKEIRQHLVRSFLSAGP
How it was run: as §1

[17] = target: T16, UniProt Q9WVD7
T16 sequence (whole entry): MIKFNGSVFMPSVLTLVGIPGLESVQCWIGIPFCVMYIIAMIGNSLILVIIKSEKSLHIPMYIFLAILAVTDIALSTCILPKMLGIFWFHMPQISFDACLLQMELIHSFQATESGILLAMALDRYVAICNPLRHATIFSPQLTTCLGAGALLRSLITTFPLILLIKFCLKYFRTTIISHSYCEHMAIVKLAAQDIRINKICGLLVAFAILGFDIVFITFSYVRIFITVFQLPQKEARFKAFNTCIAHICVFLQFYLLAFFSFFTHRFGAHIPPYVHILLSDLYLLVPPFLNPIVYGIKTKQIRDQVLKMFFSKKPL
How it was run: as §1

Measured: odorant receptor agonist call;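 note: active if original authors judged signal statistically different from baseline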

CCCCCCO
inactive: all assays above

CCCCCCCC(C)=O
not listed: [7] | [11] | [12] | [16] | [17]
inactive: all other assays above

CCC(=O)C(=O)CC
not listed: [7] | [11] | [12] | [16] | [17]
inactive: all other assays above
